{
  "source": "ChEMBL document CHEMBL1159309",
  "about": "“A prolyl endopeptidase-inhibiting benzofuran dimer from Polyozellus multiflex” (J Nat Prod, 2002)",
  "parameters_in_all_cases": "scale not given: the % may be the effect or the level left",
  "key": {"[1]": {"experiment": "Inhibition of trypsin at 12.2 uM relative to control", "in_short": "(§1)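 Enzyme assays run per supplier catalogue protocols, substrates as printed: […], elastase N-succinyl-Ala-Ala-Ala-pNA. Test sample given in MeOH; control received 10 µL MeOH in its place. Activity relative to solvent-treated control, mean of five data points with standard error of the mean.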"}, "[2]": {"experiment": "Inhibition of elastase at 12.2 uM relative to control", "in_short": "as §1"}, "[3]": {"experiment": "Inhibition of chymotrypsin at 12.2 uM relative to control", "in_short": "as §1"}, "[4]": {"experiment": "Inhibition of trypsin at 2.4 uM relative to control", "in_short": "as §1"}, "[5]": {"experiment": "Inhibition of chymotrypsin at 2.4 uM relative to control", "in_short": "as §1"}, "[6]": {"experiment": "Inhibition of elastase at 2.4 uM relative to control", "in_short": "as §1"}, "[7]": {"experiment": "Inhibition of trypsin at 97.6 uM relative to control", "in_short": "as §1"}, "[8]": {"experiment": "Inhibition of chymotrypsin at 97.6 uM relative to control", "in_short": "as §1"}, "[9]": {"experiment": "Inhibition of elastase at 97.6 uM relative to control", "in_short": "as §1"}},
  "data": [
    {"smiles": "COC(=O)c1oc2cc(O)c(O)cc2c1-c1c(C(=O)OC)oc2cc(O)c(O)cc12", "values": [
      {"measurement": "Activity", "setting": "[1]", "result": 5.6, "unit": "%"},
      {"measurement": "Activity", "setting": "[2]", "result": 27.6, "unit": "%"},
      {"measurement": "Activity", "setting": "[3]", "result": 6.6, "unit": "%"},
      {"measurement": "Activity", "setting": "[4]", "result": 3.1, "unit": "%"},
      {"measurement": "Activity", "setting": "[5]", "result": 3.7, "unit": "%"},
      {"measurement": "Activity", "setting": "[6]", "result": 22, "unit": "%"},
      {"measurement": "Activity", "setting": "[7]", "result": 5.9, "unit": "%"},
      {"measurement": "Activity", "setting": "[8]", "result": 4, "unit": "%"},
      {"measurement": "Activity", "setting": "[9]", "result": 29, "unit": "%"}
    ]}
  ]
}
